Reference: ChEMBL document CHEMBL5244249, “Discovery of tofacitinib derivatives as orally active antitumor agents based on the scaffold hybridization strategy” (Eur J Med Chem, 2020)
The source made the active and inactive calls. The calls are words filed in the database; no cut-off is given here.

Experiments:
[1] = Toxicity in SCID mouse xenografted with human MGC-803 cells assessed as effect on kidney at 12.5 to 25 mg/kg, IG administered for 21 days by H&E staining based histopathological analysis; assay type: organism-based; conditions: in vivo, po, 504 h, dose 12.5-25 mg/kg, time 21 day
In short: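 SCID mice bearing subcutaneous MGC-803 xenografts (right side) dosed with 12.5 or 25 mg/kg over 21 days, 0.5% CMC-Na vehicle as control; body weight and tumor size monitored periodically; major organs examined histopathologically at end; means ± SD.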

MGC-803 [2] = assay: Induction of apoptosis in human MGC-803 cells assessed as necrotic cells at 7.5 uM incubated for 24 hrs by Annexin V-FITC/PI staining based flow cytometric analysis (reference value: 2.0 %); assay type: functional
MGC-803 [3] = assay: Induction of apoptosis in human MGC-803 cells assessed as cell debris at 5 to 10 uM incubated for 24 hrs by Hoechst 33342 staining based fluorescence microscopic analysis; assay type: functional; conditions: dose 5-10 µM
In short: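 MGC-803 cells exposed to 0, 5, 7.5 or 10 μM; cell morphology imaged and nuclear morphology examined by staining. Mean ± SD, three independent experiments.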

MGC-803 [4] = assay: Cell cycle arrest in human MGC-803 cells assessed as G2/M phase cells at 10 uM incubated for 24 hrs by RNase/PI staining based flow cytometric analysis (reference value: 15.11%); assay type: functional
MGC-803 [5] = assay: Induction of apoptosis in human MGC-803 cells assessed as activation of cytochrome C release from mitochondria to cytoplasm incubated for 24 hrs by Western blot analysis; assay type: functional, cell-based; conditions: dose 5-10 µM
In short: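 After 24 h exposure of MGC-803 cells, Bcl-2, Mcl-1, Bax and cytochrome c release assessed by Western blot with band quantitation; mean ± SD from three independent experiments.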

MGC-803 [6] = assay: Induction of mitochondrial dysfunction in human MGC-803 cells assessed as increase in ratio of green to red fluorescence intensity incubated for 24 hrs by JC-1 staining based fluorescence microscopic analysis; assay type: functional, cell-based; conditions: dose 5-10 µM
MGC-803 [7] = assay: Induction of apoptosis in human MGC-803 cells assessed as early apoptotic cells at 5 uM incubated for 48 hrs by Annexin V-FITC/PI staining based flow cytometric analysis (reference value: 2.5 %); assay type: functional
MGC-803 [8] = assay: Induction of apoptosis in human MGC-803 cells assessed as necrotic cells at 7.5 uM incubated for 48 hrs by Annexin V-FITC/PI staining based flow cytometric analysis (reference value: 0.3 %); assay type: functional
MGC-803 [9] = assay: Induction of apoptosis in human MGC-803 cells assessed as late apoptotic cells at 5 uM incubated for 24 hrs by Annexin V-FITC/PI staining based flow cytometric analysis (reference value: 3.8 %); assay type: functional
[10] = Selectivity index, ratio of IC50 for cytotoxicity against human GES1 cells to IC50 for antiproliferative activity against human MGC-803 cells; assay type: toxicity, cell-based; conditions: GES1 cells and MGC-803 cells, read-out: Ratio IC50
MGC-803 [11] = assay: Induction of apoptosis in human MGC-803 cells assessed as nuclear fragmentation at 5 to 10 uM incubated for 24 hrs by Hoechst 33342 staining based fluorescence microscopic analysis; assay type: functional, cell-based; conditions: dose 5-10 µM
In short: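 MGC-803 cells treated at 0, 5, 7.5 and 10 μM; cell morphology and nuclear morphology (fragmentation, condensation) examined by staining and imaging; three independent experiments, mean ± SD.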

MGC-803 [12] = assay: Induction of apoptosis in human MGC-803 cells assessed as early apoptotic cells at 7.5 uM incubated for 24 hrs by Annexin V-FITC/PI staining based flow cytometric analysis (reference value: 3.9 %); assay type: functional
MGC-803 [13] = assay: Induction of apoptosis in human MGC-803 cells assessed as total apoptotic cells at 10 uM incubated for 24 hrs by Annexin V-FITC/PI staining based flow cytometric analysis (reference value: 7.7 %); assay type: functional
[14] = Activation of MAPK pathway in human MGC-803 cells assessed as change in p38 total expression at 5 to 10 uM incubated for 24 hrs by Western blot analysis; assay type: cell-based; conditions: dose 5-10 µM
MGC-803 [15] = assay: Induction of apoptosis in human MGC-803 cells assessed as late apoptotic cells at 10 uM incubated for 24 hrs by Annexin V-FITC/PI staining based flow cytometric analysis (reference value: 3.8 %); assay type: functional
MGC-803 [16] = assay: Antiproliferative activity against human MGC-803 cells assessed as decrease in cell viability at 10 uM preincubated with SP600125 for 4 hrs followed by compound addition and measured after 24 hrs by MTT assay; assay type: functional, cell-based
In short: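 MGC-803 cells pre-incubated 4 h with SB203580 (4 μM) or SP600125 (20 μM), then exposed to 10 μM test compound for 24 h; viability by MTT, expressed as percent of control. Mean ± SD, three independent experiments.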

MGC-803 [17] = assay: Induction of apoptosis in human MGC-803 cells assessed as early apoptotic cells at 10 uM incubated for 48 hrs by Annexin V-FITC/PI staining based flow cytometric analysis (reference value: 2.5 %); assay type: functional
[18] = Activation of MAPK pathway in human MGC-803 cells assessed as change in ERK1/2 total expression at 5 to 10 uM incubated for 24 hrs by Western blot analysis; assay type: cell-based; conditions: dose 5-10 µM
MGC-803 [19] = assay: Induction of apoptosis in human MGC-803 cells assessed as viable cells at 5 uM incubated for 24 hrs by Annexin V-FITC/PI staining based flow cytometric analysis (reference value: 90.3 %); assay type: functional; conditions: read-out: Activity
MGC-803 [20] = assay: Induction of apoptosis in human MGC-803 cells assessed as necrotic cells at 5 uM incubated for 48 hrs by Annexin V-FITC/PI staining based flow cytometric analysis (reference value: 0.3 %); assay type: functional
[21] = Cytotoxicity against human GES1 cells assessed as inhibition of cell growth incubated for 72 hrs by MTT assay; assay type: toxicity, cell-based
MGC-803 [22] = assay: Induction of apoptosis in human MGC-803 cells assessed as early apoptotic cells at 7.5 uM incubated for 48 hrs by Annexin V-FITC/PI staining based flow cytometric analysis (reference value: 2.5 %); assay type: functional
MGC-803 [23] = assay: Induction of mitochondrial dysfunction in human MGC-803 cells assessed as increase in green fluorescence intensity at 5 uM incubated for 24 hrs by JC-1 staining based fluorescence microscopic analysis (reference value: 9.9%); assay type: functional
MGC-803 [24] = assay: Antitumor activity against human MGC-803 cells xenografted in SCID mouse assessed as decrease in average tumor weight at 12.5 mg/kg, IG administered for 21 days relative to control; assay type: functional; set-up: scale not given: the % may be the effect or the level left; conditions: time 21 day
In short: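 MGC-803 cells implanted subcutaneously on the right side of SCID mice; dosed at 12.5 or 25 mg/kg in 0.5% CMC-Na (vehicle control) for 21 days. Body weight and tumor size recorded periodically; tumors excised and weighed at end. Means ± SD.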

MGC-803 [25] = assay: Induction of apoptosis in human MGC-803 cells assessed as late apoptotic cells at 5 uM incubated for 48 hrs by Annexin V-FITC/PI staining based flow cytometric analysis (reference value: 0.5 %); assay type: functional
MGC-803 [26] = assay: Inhibition of colony formation in human MGC-803 cells at 1 uM incubated for 9 days by crystal violet staining based analysis relative to control; assay type: functional; conditions: MGC-803, 216 h, time 9 day
In short: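 Clonogenic assay: MGC-803 cells grown 9 days with 0, 1, 2 or 3 μM; colonies counted and inhibition rate calculated against untreated control; mean ± SD of three independent experiments.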

With Cc1cc(N2CC[C@@H](C)[C@@H](N(C)c3ncnc4[nH]ccc34)C2)n2nc(SCc3ccc(C(F)(F)F)cc3)nc2n1 the Activity [1] was “Non-Toxic”, the Activity (MGC-803 [2]) was 3.5% and the Activity (MGC-803 [3]) was “Active”. For the same compound, the Activity (MGC-803 [4]) was 12.82%, the Activity (MGC-803 [5]) was “Dose-Dependent Effect” and the Activity (MGC-803 [6]) was “Dose-Dependent Effect”. It also gave an Activity (MGC-803 [7]) of 8.5%, an Activity (MGC-803 [8]) of 1.6% and an Activity (MGC-803 [9]) of 8.8%. For the same compound, the selectivity ratio [10] was 6.5, the Activity (MGC-803 [11]) was “Active” and the Activity (MGC-803 [12]) was 11.5%. For the same compound, the Activity (MGC-803 [13]) was 40.7%, the Activity [14] was “inactive” and the Activity (MGC-803 [15]) was 28%. The Activity (MGC-803 [16]) was “inactive”, the Activity (MGC-803 [17]) was 4.9% and the Activity [18] was “inactive”. The viability at 5 µM (MGC-803 [19]) was 81.7%, the Activity (MGC-803 [20]) was 0.9% and the IC50 at 72 h [21] was 17.3 µM. It also gave an Activity (MGC-803 [22]) of 8.8%, an Activity (MGC-803 [23]) of 27.7% and an Activity (MGC-803 [24]) of 56.8%. The Activity (MGC-803 [25]) was 17.2% and the inhibition at 1 µM (MGC-803 [26]) was 31%.
